# Measurements as given in ChEMBL document CHEMBL1155512, “Chemoenzymatic synthesis and cannabinoid activity of a new diazabicyclic amide of phenylacetylricinoleic acid” (Bioorg Med Chem Lett, 2010).
# Activity calls are given as the source filed them. No cut-off for these calls is given here.
# Assays:
# [1] = test system: Rattus norvegicus; experiment: Induction addiction in Wistar rat at 20 mg/kg, ip assessed as signs of dependence; assay type: ADME, organism-based; set-up: dose 20 mg/kg, route intraperitoneal; conditions: in vivo
# Procedure, shortened: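 Conditioned place preference test at 20 mg/kg; time spent in the drug-paired compartment A was recorded as the index of rewarding effect or dependence.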
# [2] = test system: Rattus norvegicus; experiment: Reduction of core temperature in Wistar rat at 10 to 40 mg/kg, ip after 15 mins; assay type: functional; conditions: dose mg/kg 10-40; route intraperitoneal
# Procedure, shortened: (§1)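 Individually housed rats (22 °C, 12:12 h light–dark) were randomized to ip vehicle, 10, 20 or 40 mg/kg. Extra groups (n = 10) got 20 or 40 mg/kg 15 min after AM251 (3 mg/kg ip), plus an AM251-alone group. Core temperature was measured with a rectal probe after injection.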
# [3] = test system: Rattus norvegicus; experiment: Effect on sleep-awake cycle in Wistar rat assessed as increase in rapid eye movement sleep at 20 mg/kg, ip measured up to 4 hrs by electromyographic analysis in presence of AM251; assay type: functional, organism-based; set-up: dose 20 mg/kg
# Procedure, shortened: (§2)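 Rats (n = 6/group) had two hippocampal EEG electrodes implanted stereotaxically under ketamine/xylazine/acepromazine anaesthesia, then recovered 10 days and habituated 24 h. Two ip injections 15 min apart: DMSO (1 ml/kg) or AM251, then vegetal oil (1 ml/kg) or test drug. Dosing was at dark-phase onset. Wake, SWS and REMS were scored from EEG/EMG as time per hour over 12 h, plus sleep latency.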
# [4] = test system: Rattus norvegicus; experiment: Effect on sleep-awake cycle in Wistar rat assessed as increase in non rapid eye movement sleep at 20 mg/kg, ip measured up to 4 hrs by electromyographic analysis; assay type: functional, organism-based; set-up: dose 20 mg/kg; procedure, shortened: as §2
# [5] = test system: Rattus norvegicus; experiment: Effect on sleep-awake cycle in Wistar rat assessed as increase in rapid eye movement sleep at 20 mg/kg, ip measured up to 4 hrs by electromyographic analysis; assay type: functional, organism-based; set-up: dose 20 mg/kg; procedure, shortened: as §2
# [6] = test system: Rattus norvegicus; experiment: Increase of pain perception in Wistar rat assessed as latency at 20 to 40 mg/kg, ip measured after 30 to 45 mins by hotplate method in presence of AM251; assay type: functional, organism-based
# Procedure, shortened: (§3)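 Individually housed rats (22 °C, 12:12 h light–dark, food and water ad libitum) were randomized to ip vehicle, 10, 20 or 40 mg/kg. Extra groups (n = 10) got 20 or 40 mg/kg 15 min after AM251 (3 mg/kg ip); another group got AM251 alone. Pain perception was read as hot-plate latency to signs of discomfort.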
# [7] = test system: Rattus norvegicus; experiment: Reduction of core temperature in Wistar rat at 10 to 40 mg/kg, ip up to 45 mins; assay type: functional; conditions: dose mg/kg 10-40; route intraperitoneal; procedure, shortened: as §1
# [8] = test system: Rattus norvegicus; experiment: Increase of pain perception in Wistar rat assessed as latency at 10 to 40 mg/kg, ip measured after 30 to 45 mins by hotplate method; assay type: functional, organism-based; procedure, shortened: as §3
# [9] = test system: Rattus norvegicus; experiment: Increase of pain perception in ip dosed Wistar rat assessed as latency after 30 to 45 mins by hotplate method; assay type: functional, organism-based; procedure, shortened: as §3
# [10] = test system: Rattus norvegicus; experiment: Reduction of core temperature in Wistar rat at 10 to 40 mg/kg, ip measured up to 45 mins in presence of AM251; assay type: functional, organism-based; procedure, shortened: as §1
# [11] = test system: Rattus norvegicus; experiment: Reduction of core temperature in ip dosed Wistar rat up to 45 mins; assay type: functional, organism-based; procedure, shortened: as §1
compound,measurement,setting,value
CCCCCC[C@H](C/C=C\CCCCCCCC(=O)N1CC2CC1CN2C)OC(=O)Cc1ccccc1 (stereo partly specified),Activity,[1],Non-toxic
same,T,[2],1 °C
same,Activity,[3],inactive
same,Activity,[4],Active
same,Activity,[5],Active
same,Activity,[6],inactive
same,T,[7],1.5 °C
same,Activity,[8],Active
same,Activity,[9],inactive
same,Activity,[10],inactive
same,Activity,[11],inactive
